Experimental data published in ChEMBL document CHEMBL1687753, “Mitochondrial DNA depletion and respiratory chain activity in primary human subcutaneous adipocytes treated with nucleoside analogue reverse transcriptase inhibitors” (Antimicrob Agents Chemother, 2010).
Activity calls are given as the source filed them. No cut-off for these calls is given here.

Legend:
[1] = Toxicity in human subcutaneous preadipocytes assessed as decrease of PPARgamma expression at 0.1 uM after 18 days by RT-PCR analysis; assay type: cell-based; settings: 432 h
In short: (§1)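 Differentiating preadipocytes were harvested at day 18. RNA from three plates was pooled and reverse transcribed, and qRT-PCR was run with 42 cycles of 94/55/72°C. Values were normalized to transferrin receptor or beta-actin by standard curve. Triplicates from three independent experiments.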

[2] = Toxicity in human subcutaneous preadipocytes assessed as acquisition of adipocyte shape at 0.1 uM after 30 days using oil red O fluorescence staining by conventional fluorescence microscopy; assay type: cell-based; settings: 720 h
In short: (§2)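 On day 30 of differentiation with drug present from day 0, cells were fixed in 10% formalin and stained with 0.21% oil red O. Staining was viewed by fluorescence and light microscopy. For quantification, dye was extracted with isopropanol and read at 495 nm, also adjusted for viable cell number. Five independent experiments.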

Homo sapiens [3] = assay: Inhibition of electron transport protein complex 2/3 in human subcutaneous preadipocytes at 0.1 uM after 30 to 60 days by photometric analysis; assay type: cell-based
In short: (§3)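 Pooled primary human abdominal subcutaneous preadipocytes induced to differentiate with drug (DMSO vehicle, ≤0.1%) added at day 0 and kept to day 30 or 60. Cells sonicated twice for 10 s; substrates added to lysates and conversion by complexes I+III, II+III, IV, V and citrate synthase read photometrically at 37°C. Three independent experiments.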

[4] = Toxicity in human subcutaneous preadipocytes assessed as decrease of cell viability measured every 5 days at 0.1 uM after 30 days using […]; assay type: cell-based; settings: 720 h
In short: (§4)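 Trypan blue exclusion counted by microscopy at each medium change every fifth day during 30 days of drug exposure in differentiating pooled preadipocytes. Final viability was calculated by excluding the cumulative percentage of dead cells. Five independent experiments.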

[5] = Toxicity in human subcutaneous preadipocytes assessed as decrease of mitochondrial DNA abundance at 0.1 uM after 30 days by RT-PCR analysis; assay type: cell-based; settings: 720 h
In short: (§5)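 mtDNA content of differentiated preadipocytes at day 30 or 60 of drug exposure was measured by real-time quantitative PCR with human-specific primers. Absolute copy numbers came from serial dilutions of plasmid standards. Three independent experiments.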

[6] = Toxicity in human subcutaneous preadipocytes assessed as triacylglyceride droplets at 0.1 uM after 30 days using oil red O fluorescence staining by conventional fluorescence microscopy; assay type: cell-based; settings: 720 h
In short: (§6)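 Preadipocytes were differentiated with a hormone cocktail (IBMX for the first 7 days, dexamethasone, insulin, indomethacin; high-glucose DMEM for days 0–18), with drug or vehicle present from day 0 to day 30. Cells were fixed in 10% formalin, stained with 0.21% oil red O in 60% isopropanol, and imaged by fluorescence microscopy. Quantification was by isopropanol extraction at 495 nm, optionally adjusted for viable cells.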

[7] = Toxicity in human subcutaneous preadipocytes assessed as cell death at 0.1 uM after 30 days using […]; assay type: cell-based; settings: 720 h; in short: as §4
[8] = Toxicity in human subcutaneous preadipocytes assessed as decrease of cell cultures at 0.1 uM after 30 days using oil red O fluorescence staining by conventional fluorescence microscopy; assay type: cell-based; settings: 720 h; in short: as §2
[9] = Toxicity in fully differentiated human subcutaneous preadipocytes assessed as cell death at 0.1 uM after 30 days using […]; settings: 720 h; in short: as §4
[10] = Toxicity in human subcutaneous preadipocytes assessed as effect on mitochondrial mass at 0.1 uM after 30 days using […] by flow cytometry analysis; assay type: cell-based; settings: 720 h
Homo sapiens [11] = assay: Inhibition of citrate synthase in human subcutaneous preadipocytes at 0.1 uM after 30 to 60 days by photometric analysis; assay type: cell-based; in short: as §3
[12] = Toxicity in human subcutaneous preadipocytes assessed as decrease of adiponectin expression at 0.1 uM after 30 days by ELISA; assay type: cell-based; settings: 720 h
In short: (§7)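 Adiponectin secreted into the medium over days 25 to 30 of drug exposure in differentiating preadipocytes was measured by sandwich ELISA of culture supernatant. Three independent experiments.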

[13] = Toxicity in human subcutaneous preadipocytes assessed as decrease of C/EBPalpha expression at 3 uM after 18 days by RT-PCR analysis; assay type: cell-based; settings: 432 h; in short: as §1
Homo sapiens [14] = assay: Inhibition of electron transport protein complex 1/3 in human subcutaneous preadipocytes at 0.1 uM after 30 to 60 days by photometric analysis; assay type: cell-based; in short: as §3
[15] = Toxicity in human subcutaneous preadipocytes assessed as effect on mitochondrial membrane potential at 0.1 uM after 30 days using JC-1 red/green fluorescence dye by flow cytometry analysis; assay type: cell-based; settings: 720 h
In short: (§8)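 Pooled primary human subcutaneous preadipocytes (passage ≤4) were differentiated with drug or DMSO vehicle from day 0 and cultured 30 days. Staining with the JC-1 kit was followed by flow cytometry, and the JC-1 red/green fluorescence intensity ratio was used as the membrane potential read-out. CCCP served as the depolarization control. Three independent experiments, means ± SEM.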

[16] = Toxicity in human subcutaneous preadipocytes assessed as decrease of PPARgamma expression at 3 uM after 18 days by RT-PCR analysis; assay type: cell-based; settings: 432 h; in short: as §1
[17] = Toxicity in human subcutaneous preadipocytes assessed as decrease of mitochondrial DNA abundance at 0.1 uM after 60 days by RT-PCR analysis; assay type: cell-based; settings: 1440 h; in short: as §5
[18] = Toxicity in human subcutaneous preadipocytes assessed as decrease of C/EBPalpha expression at 0.1 uM after 18 days by RT-PCR analysis; assay type: cell-based; settings: 432 h; in short: as §1
[19] = Toxicity in human subcutaneous preadipocytes assessed as decrease of insulin-sensitizing adipokine expression at 0.1 uM after 30 days by RT-PCR analysis; assay type: cell-based; settings: 720 h
In short: (§9)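 Adiponectin mRNA at day 30 was measured by qRT-PCR normalized to transferrin receptor or beta-actin, using pooled RNA and cDNA. Triplicates from three independent experiments.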

[20] = Toxicity in human subcutaneous preadipocytes assessed as decrease of mitochondrial DNA copy number per cell at 0.1 uM after 60 days by RT-PCR analysis; assay type: cell-based; set-up: scale not given: the % may be the effect or the level left; settings: 1440 h; in short: as §5
Homo sapiens [21] = assay: Inhibition of electron transport protein complex 4 in human subcutaneous preadipocytes at 0.1 uM after 30 to 60 days by photometric analysis; assay type: cell-based; in short: as §3
Homo sapiens [22] = assay: Inhibition of electron transport protein complex 5 in human subcutaneous preadipocytes at 0.1 uM after 30 to 60 days by photometric analysis; assay type: cell-based; in short: as §3
[23] = Toxicity in fully differentiated human subcutaneous preadipocytes assessed as cell death at 6 uM after 30 days using […]; settings: 720 h; in short: as §4
[24] = Toxicity in human subcutaneous preadipocytes assessed as decrease of PPARgamma expression at 6 uM after 18 days by RT-PCR analysis; assay type: cell-based; set-up: scale not given: the % may be the effect or the level left; settings: 432 h; in short: as §1
[25] = Toxicity in human subcutaneous preadipocytes assessed as decrease of C/EBPalpha expression at 6 uM after 18 days by RT-PCR analysis; assay type: cell-based; set-up: scale not given: the % may be the effect or the level left; settings: 432 h; in short: as §1
[26] = Toxicity in human subcutaneous preadipocytes assessed as effect on mitochondrial membrane potential at 6 uM after 30 days using JC-1 red/green fluorescence dye by flow cytometry analysis; assay type: cell-based; settings: 720 h; in short: as §8
[27] = Toxicity in human subcutaneous preadipocytes assessed as decrease of mitochondrial DNA abundance at 6 uM after 30 days by RT-PCR analysis; assay type: cell-based; settings: 720 h; in short: as §5
[28] = Toxicity in human subcutaneous preadipocytes assessed as acquisition of adipocyte shape at 6 uM after 30 days using oil red O fluorescence staining by conventional fluorescence microscopy; assay type: cell-based; settings: 720 h; in short: as §2
Homo sapiens [29] = assay: Inhibition of electron transport protein complex 2/3 in human subcutaneous preadipocytes at 6 uM after 30 to 60 days by photometric analysis; assay type: cell-based; in short: as §3
Homo sapiens [30] = assay: Inhibition of electron transport protein complex 1/3 in human subcutaneous preadipocytes at 6 uM after 30 to 60 days by photometric analysis; assay type: cell-based; in short: as §3
Homo sapiens [31] = assay: Inhibition of electron transport protein complex 5 in human subcutaneous preadipocytes at 6 uM after 30 to 60 days by photometric analysis; assay type: cell-based; in short: as §3
[32] = Toxicity in human subcutaneous preadipocytes assessed as decrease of cell viability measured every 5 days at 6 uM after 30 days using […]; assay type: cell-based; settings: 720 h; in short: as §4
[33] = Toxicity in human subcutaneous preadipocytes assessed as decrease of cell cultures at 6 uM after 30 days using oil red O fluorescence staining by conventional fluorescence microscopy; assay type: cell-based; settings: 720 h; in short: as §2
[34] = Toxicity in human subcutaneous preadipocytes assessed as cell death at 6 uM after 30 days using […]; assay type: cell-based; settings: 720 h; in short: as §4
[35] = Toxicity in human subcutaneous preadipocytes assessed as decrease of insulin-sensitizing adipokine expression at 6 uM after 30 days by RT-PCR analysis; assay type: cell-based; settings: 720 h; in short: as §9
Homo sapiens [36] = assay: Inhibition of electron transport protein complex 4 in human subcutaneous preadipocytes at 6 uM after 30 to 60 days by photometric analysis; assay type: cell-based; in short: as §3
[37] = Toxicity in human subcutaneous preadipocytes assessed as decrease of adiponectin expression at 6 uM after 30 days by ELISA; assay type: cell-based; settings: 720 h; in short: as §7
[38] = Toxicity in human subcutaneous preadipocytes assessed as triacylglyceride droplets at 6 uM after 30 days using oil red O fluorescence staining by conventional fluorescence microscopy; assay type: cell-based; settings: 720 h; in short: as §6
Homo sapiens [39] = assay: Inhibition of citrate synthase in human subcutaneous preadipocytes at 6 uM after 30 to 60 days by photometric analysis; assay type: cell-based; in short: as §3
[40] = Toxicity in human subcutaneous preadipocytes assessed as effect on mitochondrial mass at 6 uM after 30 days using […] by flow cytometry analysis; assay type: cell-based; settings: 720 h

With `Nc1ccn([C@H]2CC[C@@H](CO)O2)c(=O)n1` [ZALCITABINE] the Activity [1] was “Non-toxic”, the Activity [2] was “Non-toxic” and the inhibition (Homo sapiens [3]) was “inactive”. For the same compound, the Activity [4] was “Toxic”, the Activity [5] was “Toxic” and the Activity [6] was “Non-toxic”. For the same compound, the Activity [7] was “Toxic”, the Activity [8] was “Toxic” and the Activity [9] was “Toxic”. For the same compound, the Activity [10] was “Non-toxic”, the inhibition (Homo sapiens [11]) was “inactive” and the Activity [12] was “Non-toxic”. The Activity [13] was “Non-toxic”, the inhibition (Homo sapiens [14]) was “inactive” and the Activity [15] was “Non-toxic”. For the same compound, the Activity [16] was “Non-toxic”, the Activity [17] was “Toxic” and the Activity [18] was “Non-toxic”. For the same compound, the Activity [19] was “Non-toxic”, the Activity [20] was 50% and the inhibition (Homo sapiens [21]) was “inactive”. The inhibition (Homo sapiens [22]) was “inactive”.

With `Cc1cn([C@H]2C[C@H](N=[N+]=[N-])[C@@H](CO)O2)c(=O)[nH]c1=O` [ZIDOVUDINE] the Activity [23] was “Toxic”, the Activity [24] was 40% and the Activity [25] was 40%. For the same compound, the Activity [26] was “Non-toxic”, the Activity [27] was “Non-toxic” and the Activity [28] was “Non-toxic”. The inhibition (Homo sapiens [29]) was “inactive”, the inhibition (Homo sapiens [30]) was “inactive” and the inhibition (Homo sapiens [31]) was “inactive”. For the same compound, the Activity [32] was “Toxic”, the Activity [33] was “Toxic” and the Activity [34] was “Toxic”. For the same compound, the Activity [35] was “Non-toxic”, the inhibition (Homo sapiens [36]) was “inactive” and the Activity [37] was “Non-toxic”. The Activity [38] was “Non-toxic”, the inhibition (Homo sapiens [39]) was “inactive” and the Activity [40] was “Non-toxic”.
